Measurements reported in ChEMBL document CHEMBL1124386, “Selective thyromimetics. Cardiac-sparing thyroid hormone analogues containing 3'-arylmethyl substituents” (J Med Chem, 1989).
The source made the active and inactive calls. The rule behind the calls is not given here.

system: Thyroid hormone receptor (Rattus norvegicus); assay: Binding affinity to thyroid hormone receptor, relative to 3,5,3' triiodothyronine receptor, in isolated nuclei of heart; conditions: not given

Compound | Relative IC50
N[C@@H](Cc1cc(I)c(Oc2ccc(O)c(Cc3ccc(O)c(F)c3)c2)c(I)c1)C(=O)O | 31
CC(C)c1cc(Cc2cc(Oc3c(I)cc(C[C@H](N)C(=O)O)cc3I)ccc2O)ccc1O | 4.4

biological target: T1, Thyroid hormone receptor beta (Rattus norvegicus) (UniProt P18113); assay: Binding affinity to the receptor was determined in vivo in rat liver nuclei 1 h after intravenous administration relative to 3,5,3' triiodothyronine receptor; conditions: not given
T1 sequence (whole entry): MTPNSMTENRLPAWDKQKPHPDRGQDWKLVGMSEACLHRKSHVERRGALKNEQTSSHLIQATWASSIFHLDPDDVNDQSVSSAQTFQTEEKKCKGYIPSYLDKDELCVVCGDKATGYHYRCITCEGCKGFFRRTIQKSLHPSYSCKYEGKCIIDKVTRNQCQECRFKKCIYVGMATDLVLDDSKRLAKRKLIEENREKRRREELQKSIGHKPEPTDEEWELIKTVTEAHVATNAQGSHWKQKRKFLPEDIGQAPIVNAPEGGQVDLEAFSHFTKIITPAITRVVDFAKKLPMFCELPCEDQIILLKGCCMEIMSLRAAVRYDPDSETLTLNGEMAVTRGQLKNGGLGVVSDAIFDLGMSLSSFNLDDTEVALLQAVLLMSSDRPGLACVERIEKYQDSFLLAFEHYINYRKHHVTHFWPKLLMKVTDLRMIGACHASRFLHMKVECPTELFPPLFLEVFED

Compound | Relative ID50
N[C@@H](Cc1cc(I)c(Oc2ccc(O)c(Cc3ccnc(O)c3)c2)c(I)c1)C(=O)O | 0.07
N[C@@H](Cc1cc(I)c(Oc2ccc(O)c(Cc3cnc(O)nc3)c2)c(I)c1)C(=O)O | 0.28

system: Rattus norvegicus; assay: Potency for induction of GPDH (mitochondrial cytochrome C 3-phosphoglycerate oxidoreductase) was measured 48 hr after single im injection relative to T3 in heart; LM=low maximal response after 2 daily doses of 50 mg/kg; type: functional, organism-based; design: dose 50 mg/kg; conditions: filed as partial agonist

Compound | Relative ED50
CC(C)c1cc(Cc2cc(Oc3c(I)cc(C[C@H](N)C(=O)O)cc3I)ccc2O)ccc1O | Partial agonist

biological target: T1, Thyroid hormone receptor beta (Rattus norvegicus); assay: Binding affinity to the receptor was determined in nuclei of heart in vivo 1 hour after intravenous administration relative to 3,5,3' triiodothyronine receptor; conditions: not given

Compound | Relative ID50
N[C@@H](Cc1cc(I)c(Oc2ccc(O)c(Cc3ccc(F)cc3)c2)c(I)c1)C(=O)O | 8.6
N[C@@H](Cc1cc(I)c(Oc2ccc(O)c(Cc3ccccc3)c2)c(I)c1)C(=O)O | 0.3
N#Cc1ccc(Cc2cc(Oc3c(I)cc(C[C@H](N)C(=O)O)cc3I)ccc2O)cc1 | 0.22
N[C@@H](Cc1cc(I)c(Oc2ccc(O)c(Cc3ccccc3O)c2)c(I)c1)C(=O)O | 0.024

biological target: T1, Thyroid hormone receptor beta (Rattus norvegicus); assay: Binding affinity to the receptor was determined in nuclei of liver In vivo 1 hour after intravenous administration relative to 3,5,3' triiodothyronine receptor; type: organism-based; conditions: not given

Compound | Relative ID50
N[C@@H](Cc1cc(I)c(Oc2ccc(O)c(Cc3ccc(F)cc3)c2)c(I)c1)C(=O)O | 98

biological target: T1, Thyroid hormone receptor beta (Rattus norvegicus); assay: Binding affinity to the receptor was determined in vitro in isolated nuclei of rat liver relative to T3; type: tissue-based; conditions: not given

Compound | Relative IC50
N[C@@H](Cc1cc(I)c(Oc2ccc(O)c(Cc3ccnc(O)c3)c2)c(I)c1)C(=O)O | 0.042
N[C@@H](Cc1cc(I)c(Oc2ccc(O)c(Cc3cnc(O)nc3)c2)c(I)c1)C(=O)O | 0.15
O=C(O)CCc1cc(Br)c(Oc2ccc(O)c(Cc3ccc(O)nc3)c2)c(Br)c1 | 31.6

system: Rattus norvegicus; assay: Potency for induction of GPDH (mitochondrial cytochrome C 3-phosphoglycerate oxidoreductase) was measured 48 hr after single im injection relative to T3 in liver; LM=low maximal response after 2 daily doses of 50 mg/kg; type: functional, organism-based; design: dose 50 mg/kg; conditions: filed as partial agonist

Compound | Relative ED50
N#Cc1ccc(Cc2cc(Oc3c(I)cc(C[C@H](N)C(=O)O)cc3I)ccc2O)cc1 | Partial agonist
N[C@@H](Cc1cc(I)c(Oc2ccc(O)c(Cc3ccc(O)c(F)c3)c2)c(I)c1)C(=O)O | Partial agonist
N[C@@H](Cc1cc(I)c(Oc2ccc(O)c(Cc3ccccc3O)c2)c(I)c1)C(=O)O | Partial agonist
Cn1cc(Cc2cc(Oc3c(I)cc(C[C@H](N)C(=O)O)cc3I)ccc2O)ccc1=O | Partial agonist
N[C@@H](Cc1cc(I)c(Oc2ccc(O)c(Cc3ccnc(O)c3)c2)c(I)c1)C(=O)O | Partial agonist
CC(C)c1cc(Cc2cc(Oc3c(I)cc(C[C@H](N)C(=O)O)cc3I)ccc2O)ccc1O | Partial agonist

system: Rattus norvegicus; assay: In vivo binding affinity for 3,5,3' triiodothyronine receptor of liver nuclei 1 hour after intravenous administration; type: organism-based; conditions: not given

Compound | Relative ID50
N[C@@H](Cc1cc(I)c(Oc2ccc(O)c(Cc3ccc(O)c(F)c3)c2)c(I)c1)C(=O)O | 0.6
CC(C)c1cc(Cc2cc(Oc3c(I)cc(C[C@H](N)C(=O)O)cc3I)ccc2O)ccc1O | 0.11

system: Rattus norvegicus; assay: Potency for induction of GPDH (mitochondrial cytochrome C3-phosphoglycerate oxidoreductase) was measured 48 hr after single im injection relative to T3 in heart; I=inactive after 2 daily doses of 50 mg/kg; type: functional, organism-based; design: dose 50 mg/kg; conditions: not given

Compound | Relative ED50
N#Cc1ccc(Cc2cc(Oc3c(I)cc(C[C@H](N)C(=O)O)cc3I)ccc2O)cc1 | inactive
N[C@@H](Cc1cc(I)c(Oc2ccc(O)c(Cc3ccc(O)c(F)c3)c2)c(I)c1)C(=O)O | inactive
Cn1cc(Cc2cc(Oc3c(I)cc(C[C@H](N)C(=O)O)cc3I)ccc2O)ccc1=O | inactive
N[C@@H](Cc1cc(I)c(Oc2ccc(O)c(Cc3ccnc(O)c3)c2)c(I)c1)C(=O)O | inactive
N[C@@H](Cc1cc(I)c(Oc2ccc(O)c(Cc3cnc(O)nc3)c2)c(I)c1)C(=O)O | inactive

system: Rattus norvegicus; assay: Potency for induction of GPDH (mitochondrial cytochrome C3-phosphoglycerate oxidoreductase) was measured 48 hours after single intramuscular injection relative to T3 in liver; type: functional; conditions: not given

Compound | Relative ED50
N[C@@H](Cc1cc(I)c(Oc2ccc(O)c(Cc3ccccc3)c2)c(I)c1)C(=O)O | 2.2
O=C(O)CCc1cc(Br)c(Oc2ccc(O)c(Cc3ccc(O)nc3)c2)c(Br)c1 | 2

system: Rattus norvegicus; assay: Potency for induction of GPDH (mitochondrial cytochrome C3-phosphoglycerate oxidoreductase) was measured 48 hours after single intramuscular injection relative to T3 in liver; LM is low maximal response after 2 daily doses of 50 mg/kg; type: functional; conditions: not given

Compound | Relative ED50
N[C@@H](Cc1cc(I)c(Oc2ccc(O)c(Cc3ccc(O)cc3)c2)c(I)c1)C(=O)O | 2.2
N[C@@H](Cc1cc(I)c(Oc2ccc(O)c(Cc3ccc(F)cc3)c2)c(I)c1)C(=O)O | 5.7

system: Rattus norvegicus; assay: Potency for induction of GPDH (mitochondrial cytochrome C3-phosphoglycerate oxidoreductase) was measured 48 hr after single im injection relative to T3 in liver; I=inactive after 2 daily doses of 50 mg/kg; type: functional, organism-based; design: dose 50 mg/kg; conditions: not given

Compound | Relative ED50
N[C@@H](Cc1cc(I)c(Oc2ccc(O)c(Cc3cnc(O)nc3)c2)c(I)c1)C(=O)O | inactive

organism: Rattus norvegicus; assay: Selectivity ratio of ID50 in liver and heart; conditions: not given
Method in brief: (§1)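 Liver/heart selectivity in rats, calculated as (relative ID50)liver divided by (relative ID50)heart, from in vivo nuclear binding 1 h after intravenous dosing.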

Compound | Ratio
N[C@@H](Cc1cc(I)c(Oc2ccc(O)c(Cc3ccc(O)c(F)c3)c2)c(I)c1)C(=O)O | 1.62
CC(C)c1cc(Cc2cc(Oc3c(I)cc(C[C@H](N)C(=O)O)cc3I)ccc2O)ccc1O | 1

system: Rattus norvegicus; assay: In vivo binding affinity for 3,5,3'' triiodothyronine receptor of heart nuclei 1 hr after intravenous administration; type: organism-based; conditions: not given

Compound | Relative ID50
N[C@@H](Cc1cc(I)c(Oc2ccc(O)c(Cc3ccc(O)c(F)c3)c2)c(I)c1)C(=O)O | 0.37
CC(C)c1cc(Cc2cc(Oc3c(I)cc(C[C@H](N)C(=O)O)cc3I)ccc2O)ccc1O | 0.11

biological target: T1, Thyroid hormone receptor beta (Rattus norvegicus); assay: In vitro binding affinity to the receptor was determined in isolated nuclei of heart relative to T3; conditions: not given

Compound | Relative IC50
N[C@@H](Cc1cc(I)c(Oc2ccc(O)c(Cc3cnc(O)nc3)c2)c(I)c1)C(=O)O | 0.58
O=C(O)CCc1cc(Br)c(Oc2ccc(O)c(Cc3ccc(O)nc3)c2)c(Br)c1 | 33.2

biological target: T1, Thyroid hormone receptor beta (Rattus norvegicus); assay: Selectivity, ratio of relative ID50 in liver and heart; conditions: not given
Method in brief: as §1

Compound | Ratio
N[C@@H](Cc1cc(I)c(Oc2ccc(O)c(Cc3ccc(F)cc3)c2)c(I)c1)C(=O)O | 11.4

system: Rattus norvegicus; assay: Potency for induction of GPDH (mitochondrial cytochrome C3-phosphoglycerate oxidoreductase) was measured 48 hours after single intramuscular injection relative to T3 in heart; type: functional; conditions: not given

Compound | Relative ED50
N[C@@H](Cc1cc(I)c(Oc2ccc(O)c(Cc3ccc(O)cc3)c2)c(I)c1)C(=O)O | <0.1
N[C@@H](Cc1cc(I)c(Oc2ccc(O)c(Cc3ccc(F)cc3)c2)c(I)c1)C(=O)O | 3.7
N[C@@H](Cc1cc(I)c(Oc2ccc(O)c(Cc3ccccc3)c2)c(I)c1)C(=O)O | 0.5
O=C(O)CCc1cc(Br)c(Oc2ccc(O)c(Cc3ccc(O)nc3)c2)c(Br)c1 | 0.04

system: not listed separately; assay: Binding affinity to the thyroid hormone receptor was determined in vitro in isolated nuclei of rat liver relative to 3,5,3' triiodothyronine; type: tissue-based; conditions: not given

Compound | Relative IC50
N[C@@H](Cc1cc(I)c(Oc2ccc(O)c(Cc3ccc(O)cc3)c2)c(I)c1)C(=O)O | 17
N[C@@H](Cc1cc(I)c(Oc2ccc(O)c(Cc3ccc(F)cc3)c2)c(I)c1)C(=O)O | 60
N[C@@H](Cc1cc(I)c(Oc2ccc(O)c(Cc3ccccc3)c2)c(I)c1)C(=O)O | 15
N#Cc1ccc(Cc2cc(Oc3c(I)cc(C[C@H](N)C(=O)O)cc3I)ccc2O)cc1 | 13
Cc1cc(O)c(Cc2ccc(O)nc2)cc1Oc1c(I)cc(C[C@H](N)C(=O)O)cc1I | 0.028
N[C@@H](Cc1cc(I)c(Oc2ccc(O)c(Cc3ccc(O)c(F)c3)c2)c(I)c1)C(=O)O | 31
N[C@@H](Cc1cc(I)c(Oc2ccc(O)c(Cc3ccccc3O)c2)c(I)c1)C(=O)O | 0.81
Cn1cc(Cc2cc(Oc3c(I)cc(C[C@H](N)C(=O)O)cc3I)ccc2O)ccc1=O | 0.76
CC(C)c1cc(Cc2cc(Oc3c(I)cc(C[C@H](N)C(=O)O)cc3I)ccc2O)ccc1O | 0.67

biological target: T1, Thyroid hormone receptor beta (Rattus norvegicus); assay: Binding affinity to the receptor was determined in nuclei of liver In vivo 1 hour after intravenous administration relative to T3; type: organism-based; conditions: not given

Compound | Relative ID50
N[C@@H](Cc1cc(I)c(Oc2ccc(O)c(Cc3ccc(O)cc3)c2)c(I)c1)C(=O)O | 19
N[C@@H](Cc1cc(I)c(Oc2ccc(O)c(Cc3ccccc3)c2)c(I)c1)C(=O)O | 5.1
N#Cc1ccc(Cc2cc(Oc3c(I)cc(C[C@H](N)C(=O)O)cc3I)ccc2O)cc1 | 6.1
N[C@@H](Cc1cc(I)c(Oc2ccc(O)c(Cc3ccccc3O)c2)c(I)c1)C(=O)O | 0.024

biological target: T1, Thyroid hormone receptor beta (Rattus norvegicus); assay: Binding affinity to the receptor was determined in nuclei of heart in vivo 1 hour after intravenous administration relative to T3; type: organism-based; conditions: not given

Compound | Relative ID50
O=C(O)CCc1cc(Br)c(Oc2ccc(O)c(Cc3ccc(O)nc3)c2)c(Br)c1 | 4.2

system: Rattus norvegicus; assay: Potency for induction of GPDH was measured 48 hr after single intramuscular injection relative to T3 in lheart; LM=low maximal response after 2 daily doses of 50 mg/kg; type: functional, organism-based; design: dose 50 mg/kg; conditions: filed as partial agonist

Compound | Relative ED50
N[C@@H](Cc1cc(I)c(Oc2ccc(O)c(Cc3ccccc3O)c2)c(I)c1)C(=O)O | Partial agonist

system: not listed separately; assay: Selectivity, ratio between relative ID50 in liver and heart; conditions: not given
Method in brief: as §1

Compound | Ratio
N[C@@H](Cc1cc(I)c(Oc2ccc(O)c(Cc3ccc(O)cc3)c2)c(I)c1)C(=O)O | 27.1
N[C@@H](Cc1cc(I)c(Oc2ccc(O)c(Cc3ccccc3)c2)c(I)c1)C(=O)O | 17
N#Cc1ccc(Cc2cc(Oc3c(I)cc(C[C@H](N)C(=O)O)cc3I)ccc2O)cc1 | 27.7
N[C@@H](Cc1cc(I)c(Oc2ccc(O)c(Cc3ccccc3O)c2)c(I)c1)C(=O)O | 1
Cn1cc(Cc2cc(Oc3c(I)cc(C[C@H](N)C(=O)O)cc3I)ccc2O)ccc1=O | 74.1
N[C@@H](Cc1cc(I)c(Oc2ccc(O)c(Cc3ccnc(O)c3)c2)c(I)c1)C(=O)O | 20
N[C@@H](Cc1cc(I)c(Oc2ccc(O)c(Cc3cnc(O)nc3)c2)c(I)c1)C(=O)O | 45.2

biological target: T1, Thyroid hormone receptor beta (Rattus norvegicus); assay: Binding affinity to the receptor was determined in isolated nuclei of heart in vitro relative to 3,5,3' triiodothyronine receptor; conditions: not given

Compound | Relative IC50
N[C@@H](Cc1cc(I)c(Oc2ccc(O)c(Cc3ccc(F)cc3)c2)c(I)c1)C(=O)O | 43
